Data: ChEMBL document CHEMBL1255540, “Synthesis and biological evaluation of novel coumarin-based inhibitors of Cdc25 phosphatases” (Bioorg Med Chem Lett, 2010)
Activity calls are given as the source filed them. The rule behind the calls is not given here.

Tests used:
[1] = molecular target: T1, M-phase inducer phosphatase 3 (Homo sapiens) (UniProt P30307); assay: Inhibition of human recombinant GST-tagged CDC25C expressed in bacterial expression system at 100 uM after 2 hrs
T1 sequence (whole entry): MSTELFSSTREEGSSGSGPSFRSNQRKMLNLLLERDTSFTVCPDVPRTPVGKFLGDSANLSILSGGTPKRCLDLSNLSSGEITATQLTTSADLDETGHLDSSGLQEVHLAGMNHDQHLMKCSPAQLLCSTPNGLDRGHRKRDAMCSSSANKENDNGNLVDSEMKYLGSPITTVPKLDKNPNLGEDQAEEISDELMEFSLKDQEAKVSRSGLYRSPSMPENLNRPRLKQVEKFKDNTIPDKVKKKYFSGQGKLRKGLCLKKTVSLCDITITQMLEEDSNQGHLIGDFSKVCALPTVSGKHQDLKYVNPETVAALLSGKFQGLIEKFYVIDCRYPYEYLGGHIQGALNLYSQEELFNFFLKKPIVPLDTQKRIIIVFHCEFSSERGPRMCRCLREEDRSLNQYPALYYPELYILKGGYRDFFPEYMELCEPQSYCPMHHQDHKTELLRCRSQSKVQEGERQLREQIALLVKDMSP
Method in brief: (§1)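 Full-length GST-Cdc25C, bacterial IPTG expression, GSH-agarose purification. 1 µg enzyme per well. Single-point tests at 100 µM final (reference 10 µM) and IC50 values. Each concentration in three separate microplates, three wells each. IC50 by generalized Poisson regression.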

[2] = molecular target: T2, M-phase inducer phosphatase 2 (Homo sapiens) (UniProt P30305); assay: Inhibition of human recombinant GST-tagged CDC25B expressed in bacterial expression system at 100 uM after 2 hrs
T2 sequence (whole entry): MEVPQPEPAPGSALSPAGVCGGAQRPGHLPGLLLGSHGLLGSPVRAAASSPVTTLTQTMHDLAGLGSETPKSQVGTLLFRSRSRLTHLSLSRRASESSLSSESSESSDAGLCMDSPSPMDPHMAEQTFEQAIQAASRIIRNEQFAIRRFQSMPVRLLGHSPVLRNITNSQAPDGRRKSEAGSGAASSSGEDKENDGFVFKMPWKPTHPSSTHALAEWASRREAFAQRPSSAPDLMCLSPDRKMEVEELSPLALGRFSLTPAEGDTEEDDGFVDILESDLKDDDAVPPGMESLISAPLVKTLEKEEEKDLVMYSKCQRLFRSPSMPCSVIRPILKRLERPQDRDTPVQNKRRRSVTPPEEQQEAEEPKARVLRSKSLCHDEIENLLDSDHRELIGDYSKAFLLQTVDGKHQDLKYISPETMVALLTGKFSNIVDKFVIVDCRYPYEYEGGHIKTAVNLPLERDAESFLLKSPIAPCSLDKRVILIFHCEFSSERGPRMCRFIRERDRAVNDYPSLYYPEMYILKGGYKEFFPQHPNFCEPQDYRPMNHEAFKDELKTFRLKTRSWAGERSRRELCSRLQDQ
Method in brief: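 Truncated GST-Cdc25B (active site only) expressed in bacteria by IPTG induction, purified on GSH-agarose. Tested at 100 µM final, reference at 10 µM. Percent inhibition, mean of three independent experiments with SD.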

[3] = molecular target: T3, M-phase inducer phosphatase 1 (Homo sapiens) (UniProt P30304); assay: Inhibition of human recombinant GST-tagged CDC25A expressed in bacterial expression system at 100 uM after 2 hrs
T3 sequence (whole entry): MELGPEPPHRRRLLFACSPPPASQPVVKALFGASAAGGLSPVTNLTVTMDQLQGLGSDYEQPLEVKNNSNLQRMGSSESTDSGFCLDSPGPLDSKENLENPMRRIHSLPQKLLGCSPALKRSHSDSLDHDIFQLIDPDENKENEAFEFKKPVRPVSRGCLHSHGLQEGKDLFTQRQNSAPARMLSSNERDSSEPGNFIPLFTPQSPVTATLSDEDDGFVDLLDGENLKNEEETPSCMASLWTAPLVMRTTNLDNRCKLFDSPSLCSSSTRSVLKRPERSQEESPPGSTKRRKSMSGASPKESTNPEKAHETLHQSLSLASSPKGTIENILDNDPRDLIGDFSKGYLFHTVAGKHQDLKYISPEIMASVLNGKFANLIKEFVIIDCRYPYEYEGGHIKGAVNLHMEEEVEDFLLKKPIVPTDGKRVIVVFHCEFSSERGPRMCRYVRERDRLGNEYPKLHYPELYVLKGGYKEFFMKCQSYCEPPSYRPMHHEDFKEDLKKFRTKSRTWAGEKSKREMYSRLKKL
Method in brief: (§2)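 GST-Cdc25A (full length), made in bacteria by IPTG induction and purified on GSH-agarose. Enzyme at 1 µg/well. Compounds tested at 100 µM final (reference at 10 µM). Reported as % inhibition, mean ± SD of three independent experiments.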

[4] = molecular target: T4, M-phase inducer phosphatase 3 (Homo sapiens, UniProt P30307); assay: Inhibition of human recombinant GST-tagged CDC25C expressed in bacterial expression system after 2 hrs; method in brief: as §1
T4 sequence (P30307 whole entry): T1 sequence (whole entry)

[5] = molecular target: T5, M-phase inducer phosphatase 1 (Homo sapiens, UniProt P30304); assay: Inhibition of human recombinant GST-tagged CDC25A expressed in bacterial expression system after 2 hrs
T5 sequence (P30304 whole entry): T3 sequence (whole entry)
Method in brief: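 Each concentration tested in three independent microplates, three wells per plate. Median inhibitory concentration derived by generalized Poisson regression.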

[6] = molecular target: T3, M-phase inducer phosphatase 1 (Homo sapiens); assay: Inhibition of human recombinant GST-tagged CDC25A expressed in bacterial expression system; details: TDE = time-dependent effect; method in brief: as §2
[7] = molecular target: T3, M-phase inducer phosphatase 1 (Homo sapiens); assay: Inhibition of human recombinant GST-tagged CDC25A expressed in bacterial expression system assessed as residual activity at 100 uM pretreated for 90 mins
Method in brief: (§3)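 Reversibility test. GST-Cdc25A was pre-incubated with compound at 100 µM (reference at 10 µM, DMSO control) for 0–90 min. The mixture was then diluted 100-fold to 1 µM (reference 0.1 µM). Activity was measured by adding OMFP to wells holding 900 ng enzyme. Representative of three independent experiments (M ± SD).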

[8] = molecular target: T3, M-phase inducer phosphatase 1 (Homo sapiens); assay: Irreversible inhibition of human recombinant GST-tagged CDC25A expressed in bacterial expression system at 100 uM pretreated for up to 90 mins measured after 100 fold dilution; method in brief: as §3

Row | inhibition [1] | inhibition [2] | inhibition [3] | IC50 [4] | IC50 [5] | inhibition [6] | Activity [7] | Activity [8] | Compound
1 | 15.6% | 8.5% | 27.5% |  |  |  |  |  | Cc1c(/C=C/c2ccc(O)cc2)c(=O)oc2cc(O)ccc12
2 | 23.9% | 9.2% | 55% | > 150 µM | 96 µM |  |  |  | O=C(/C=C/c1cc(=O)oc2cc(O)ccc12)c1ccc(O)cc1
3 | 27.9% |  | 26.7% |  |  |  |  |  | COc1ccc(C(=O)CSCc2cc(=O)oc3cc(OC)ccc23)cc1
4 |  | 9.1% | 7.4% |  |  |  |  |  | COc1ccc2c(C(=O)/C=C/c3ccc(OC)c(OC)c3)cc(=O)oc2c1
5 | 43.7% |  | 68.7% | 72 µM | 62 µM |  |  |  | O=C(/C=C/c1cc(=O)oc2cc(O)ccc12)c1ccc(O)c(O)c1
6 | 48.4% |  | 45.3% |  |  |  |  |  | COc1ccc(/C=C/c2c(C)c3ccc(OC)cc3oc2=O)cc1
7 | 64.8% | 21.3% | 66.4% | 47 µM | 70 µM |  |  |  | COc1ccc(C(=O)/C=C/c2cc(=O)oc3cc(OC)ccc23)cc1
8 | 31.3% |  | 45% |  |  |  |  |  | COc1ccc2c(C(=O)/C=C/c3ccccc3)cc(=O)oc2c1
9 | 4.8% |  |  |  |  |  |  |  | COc1ccc(/C=C/C(=O)c2cc(=O)oc3cc(OC)ccc23)cc1
10 | 17.9% |  | 20.5% |  |  |  |  |  | COc1ccc(-c2c(C)c3ccc(OC)cc3oc2=O)cc1
11 | 69% | 6.5% | 61.5% | 67 µM | 78 µM |  |  |  | COc1ccc2c(/C=C/C(=O)c3ccc(OC)c(OC)c3)cc(=O)oc2c1
12 | 79.3% | 35% | 94.2% | 49 µM | 27 µM | tde | 35% | Active | COc1ccc2c(/C=C/C(=O)c3ccccc3)cc(=O)oc2c1
13 | 21.2% | 16.1% |  |  |  |  |  |  | COc1ccc2c(CSCC(=O)c3ccccc3)cc(=O)oc2c1
14 |  |  | 22% |  |  |  |  |  | Cc1c(-c2ccc(O)cc2)c(=O)oc2cc(O)ccc12
15 | 26.2% |  | 39.8% |  |  |  |  |  | COc1ccc2c(CSCC(=O)c3ccc(OC)c(OC)c3)cc(=O)oc2c1
16 | 94.2% | 23.2% | 94.3% | 26 µM | 28 µM |  |  |  | O=C(/C=C/c1cc(=O)oc2cc(O)ccc12)c1ccccc1
